According to ChEMBL document CHEMBL4184083, “Design, synthesis and biological evaluation of glutamic acid derivatives as anti-oxidant and anti-inflammatory agents” (Bioorg Med Chem Lett, 2018):
In brackets after ≈: the same amount, converted by molar mass. One block for each compound: values may come before it. Activity calls are given as the source filed them. No cut-off for these calls is given here.

How the values were obtained:
[1] = Antioxidant activity assessed as DPPH radical scavenging activity incubated under dark condition for 30 mins by spectrophotometric analysis; format: functional
In short: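 DPPH radical reduction (violet to colorless in ethanol) monitored spectrophotometrically; ascorbic acid run as reference; IC50 reported in µg/ml.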

[2] = Chemical stability of the compound assessed as parent compound remaining at 1 mg/ml measured after 1 day at 45 degC by HPLC method (reference value: 100%); format: physicochemical; conditions: read-out: Stability
In short: (§1)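 Sample dissolved at 1 mg in 1 mL distilled water, stored at 45 °C and analysed by HPLC at intervals up to 28 days; remaining amount expressed relative to day-0 HPLC peak area set as 100%.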

[3] = Chemical stability of the compound assessed as parent compound remaining at 1 mg/ml measured after 21 days at 45 degC by HPLC method (reference value: 100%); format: physicochemical; conditions: read-out: Stability; in short: as §1
[4] = Chemical stability of the compound assessed as parent compound remaining at 1 mg/ml measured after 7 days at 45 degC by HPLC method (reference value: 100%); format: physicochemical; conditions: read-out: Stability; in short: as §1
[5] = Chemical stability of the compound assessed as parent compound remaining at 1 mg/ml measured after 14 days at 45 degC by HPLC method (reference value: 100%); format: physicochemical; conditions: read-out: Stability; in short: as §1
[6] = Chemical stability of the compound assessed as parent compound remaining at 1 mg/ml measured after 28 days at 45 degC by HPLC method (reference value: 100%); format: physicochemical; conditions: read-out: Stability; in short: as §1
RAW264.7 [7] = assay: Cytotoxicity against mouse RAW264.7 cells assessed as decrease in cell viability at 100 ug/ml after 24 hrs by WST-1 assay; format: cell-based; conditions: raw264.7, 24 h
Danio rerio [8] = assay: Antiinflammatory activity in Tg(mpx:GFP) zebrafish larvae assessed as decrease in neutrophil recruitment to wounded tail fin at 10 to 50 ug/ml dosed 4 hrs post amputation measured after 6 hrs; format: functional, organism-based
RAW264.7 [9] = assay: Antiinflammatory activity in mouse RAW264.7 cells assessed as inhibition of LPS-induced nitric oxide production after 24 hrs by Griess reagent based assay; format: functional, cell-based
In short: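 RAW264.7 mouse macrophages co-treated with LPS (0.3 μg/mL) plus the test agent at a range of concentrations; NO output quantified as nitrite accumulated in culture medium after 24 h incubation.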

Danio rerio [10] = species: Danio rerio; assay: Effect on neutrophil recruitment to wounded tail fin in Tg(mpx:GFP) zebrafish larvae at 10 to 50 ug/ml measured after 6 hrs; format: ADME, organism-based

SMILES: Cc1ccc(NNC(=O)CC[C@H](N)C(=O)O)cc1
remaining at 24 h, 1 mg/ml [2]: 85.1%
remaining at 504 h, 1 mg/ml [3]: 58.1%
IC50 [1]: 9.99 µg/mL (≈ 39.8 µM)
remaining at 168 h, 1 mg/ml [4]: 82%
remaining at 336 h, 1 mg/ml [5]: 72.2%
Activity (RAW264.7 [7]): Non-Toxic
remaining at 672 h, 1 mg/ml [6]: 50.4%

SMILES: N[C@@H](CCC(=O)NNc1cc(O)cc(O)c1)C(=O)O
IC50 [1]: 316.86 µg/mL (≈ 1180 µM)

SMILES: N[C@@H](CCC(=O)NNc1ccccc1F)C(=O)O
IC50 [1]: 10.86 µg/mL (≈ 42.5 µM)

SMILES: N[C@@H](CCC(=O)NNc1ccc(O)cc1O)C(=O)O
IC50 [1]: 28.01 µg/mL (≈ 104 µM)

SMILES: Cl.NC(CCC(=O)O)C(=O)NNc1ccccc1O (configuration not stated)
IC50 [1]: 37.19 µg/mL

SMILES: N[C@@H](CCC(=O)Nc1ccccc1O)C(=O)O
IC50 [1]: 162.42 µg/mL (≈ 682 µM)

SMILES: N[C@@H](CCC(=O)NNc1ccccc1O)C(=O)O
remaining at 24 h, 1 mg/ml [2]: 45.7%

SMILES: O=C1O[C@H]([C@@H](O)CO)C(O)=C1O [ASCORBIC ACID]
IC50 [1]: 17.38 µg/mL (≈ 98.7 µM)

SMILES: O=C(CC[C@H](NC(=O)OCc1ccccc1)C(=O)OCc1ccccc1)NNc1ccccc1OCc1ccccc1
IC50 [1]: 44.98 µg/mL (≈ 79.2 µM)

SMILES: Cc1ccc(NNC(=O)CC[C@H](N)C(=O)O)c(C)c1
IC50 [1]: 15.75 µg/mL (≈ 59.4 µM)

Further lines, with some results ahead:

IC50 [1]: 13.77 µg/mL (≈ 53.9 µM)
SMILES: N[C@@H](CCC(=O)NNc1ccc(F)cc1)C(=O)O

IC50 [1]: 10.67 µg/mL (≈ 42.1 µM)
SMILES: N[C@@H](CCC(=O)NNc1cccc(O)c1)C(=O)O

remaining at 24 h, 1 mg/ml [2]: 100%
remaining at 504 h, 1 mg/ml [3]: 79.2%
IC50 [1]: 9.57 µg/mL (≈ 30.3 µM)
remaining at 168 h, 1 mg/ml [4]: 94.6%
remaining at 336 h, 1 mg/ml [5]: 85.5%
remaining at 672 h, 1 mg/ml [6]: 70.7%
SMILES: CS(=O)(=O)c1ccc(NNC(=O)CC[C@H](N)C(=O)O)cc1

remaining at 24 h, 1 mg/ml [2]: 82.3%
IC50 [1]: 6.24 µg/mL (≈ 24.8 µM)
remaining at 168 h, 1 mg/ml [4]: 73.8%
remaining at 336 h, 1 mg/ml [5]: 56.7%
SMILES: Cc1ccccc1NNC(=O)CC[C@H](N)C(=O)O
Activity (RAW264.7 [7]): Non-Toxic

IC50 [1]: 11.44 µg/mL (≈ 44.8 µM)
SMILES: N[C@@H](CCC(=O)NNc1cccc(F)c1)C(=O)O

remaining at 24 h, 1 mg/ml [2]: 99.4%
remaining at 504 h, 1 mg/ml [3]: 88.8%
IC50 [1]: 8.72 µg/mL (≈ 26.2 µM)
remaining at 168 h, 1 mg/ml [4]: 95%
remaining at 336 h, 1 mg/ml [5]: 87%
remaining at 672 h, 1 mg/ml [6]: 87.2%
SMILES: CS(=O)(=O)c1ccc(NNC(=O)CC[C@H](N)C(=O)O)c(F)c1
Activity (Danio rerio [8]): Active
inhibition (RAW264.7 [9]): Dose-dependent effect
Activity (RAW264.7 [7]): Non-Toxic
Activity (Danio rerio [10]): Non-Toxic

IC50 [1]: 10.1 µg/mL (≈ 40.2 µM)
SMILES: Cc1cccc(NNC(=O)CC[C@H](N)C(=O)O)c1

IC50 [1]: 17.14 µg/mL (≈ 64.6 µM)
SMILES: CCc1ccccc1NNC(=O)CC[C@H](N)C(=O)O
